From ChEMBL document CHEMBL1150769, “Aroyl hydrazones of 2-phenylindole-3-carbaldehydes as novel antimitotic agents” (Bioorg Med Chem, 2008)
The source made the active and inactive calls. The rule behind the calls is not given here.

Tests used:
[1] = test system: U373 MG; assay: Antiproliferative activity against human U373 MG cells after 72 hrs; type: functional, cell-based; settings: U-373MG ATCC
In short: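 Human U-373 MG glioblastoma cells grown in EMEM with sodium pyruvate, gentamycin, NaHCO3, phenol red and 5% FCS. Exposure was continuous at 10, 50, 100 and 200 nM, with DMF in the controls. Plates were fixed with glutaric dialdehyde at intervals and stained together with crystal violet. Absorbance read at 578 nm; corrected T/C% = (T − C0)/(C − C0) × 100.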

[2] = test system: MCF7; assay: Antiproliferative activity against human MCF7 cells after 5 days by microplate assay; type: functional, cell-based; settings: MCF7, 120 h
In short: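 MCF-7 cells grown in EMEM with sodium pyruvate, gentamycin, NaHCO3, phenol red and 10% FCS; seeded in 96-well plates and grown 2–3 days at 37 °C, 5% CO2, then medium with compound (DMF stock; controls 0.1% DMF) for 5 days; glutaric dialdehyde fixation, 0.02% crystal violet stain, ethanol extraction, OD 578 nm; mean of two experiments, 16–24 replicates.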

[3] = test system: MDA-MB-231; assay: Antiproliferative activity against human MDA-MB-231 cells after 4 days by microplate assay; type: functional, cell-based; settings: MDA-MB-231, 96 h
In short: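 MDA-MB 231 cells grown in McCoy-5a with L-glutamine, gentamycin, NaHCO3 and 5% FCS; 2–3 days growth at 37 °C, 5% CO2 before compound in fresh medium (controls 0.1% DMF); about 4 days exposure; 1% glutaric dialdehyde fixation, 0.02% crystal violet, 70% EtOH elution, OD 578 nm; mean of two experiments with 16–24 replicates.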

[4] = test system: HL-60; assay: Antiproliferative activity against human HL60 cells after 48 hrs by MTT assay; type: functional, cell-based; settings: HL-60, 48 h
In short: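 HL-60 human leukemia cells kept in log growth in RPMI 1640 with 10% FCS, penicillin G and streptomycin; treated for 48 h; growth read by MTT assay; IC50 = 50% and IC90 = 90% inhibition of cell growth; values given ± SD.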

[5] = test system: U373 MG; assay: Antiproliferative activity against human U373 MG cells at 50 nM after 72 hrs; type: functional, cell-based; settings: U-373MG ATCC
In short: (§1)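 U-373 MG glioblastoma cells in EMEM-type medium with 5% FCS under permanent exposure to 10–200 nM; plates fixed with glutaric dialdehyde at various times, stored cold, then crystal violet stained together; absorbance expressed as corrected T/C = (T − C0)/(C − C0) × 100 (%).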

[6] = test system: U373 MG; assay: Antiproliferative activity against human U373 MG cells at 200 nM after 100 hrs; type: functional, cell-based; settings: U-373MG ATCC
In short: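 Confluent (resting) U-373 MG cultures exposed to compound, with DMSO solvent controls, for up to ~150 h; crystal violet staining of fixed cells at various times; effect expressed as cytocidal effect (%) versus time.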

[7] = test system: HL-60; assay: Induction of apoptosis in human HL60 cells assessed as increase in caspase 3 activation at 500 nM after 24 hrs; type: functional, cell-based
In short: (§2)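 HL-60 cells (3 million at 5 × 10^5 cells/mL) treated 24 h at 37 °C, 5% CO2; hypotonic Hepes/DTT/EDTA/CHAPS lysates on ice; Ac-DMQD-AMC (1.0 μM final) cleaved 60 min at 30 °C; released AMC separated by RP-HPLC, quantified fluorometrically (ex 355 or 400, em 435 nm) against AMC standards; activity in pmol/min/mg; means of three experiments ± SD.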

[8] = test system: U-87 MG; assay: Effect on cell morphology in human U87 MG cells assessed as disruption of microtubule network at 50 nM by confocal fluorescence microscopy; type: functional, cell-based; settings: U-87MG ATCC
In short: (§3)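 U-87 MG cells at 75% confluence in chamber slides treated 3 h at 37 °C (EtOH vehicle); fixed in 4% paraformaldehyde, permeabilized with 1% Triton X-100; α-tubulin immunostained (Cy5 secondary), nuclei with SYTOX Green; imaged by confocal laser scanning microscopy.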

[9] = test system: MDA-MB-231; assay: Cell cycle arrest in human MDA-MB-231 cells assessed as increase in accumulation at G2/M phase after 24 hrs by flow cytometry; type: functional, cell-based
In short: (§4)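 MDA-MB 231 cells at 70–80% confluence in 75 cm2 flasks exposed 24 h (DMF vehicle, 0.1% final); trypsinized, fixed in ice-cold 70% EtOH, DNA extraction buffer, propidium iodide stain ≥30 min at room temperature; 8000–15,000 events analysed by flow cytometry for sub-G1, G1/G0, S and G2/M fractions; representative of two experiments.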

[10] = test system: MDA-MB-231; assay: Cell cycle arrest in human MDA-MB-231 cells assessed as decrease in accumulation at G1/G0 phase after 24 hrs by flow cytometry; type: functional, cell-based; in short: as §4
[11] = Inhibition of tubulin polymerization at 5 uM by microplate assay
In short: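 Tubulin suspended in cold G-PEM buffer with 5% glycerol and depolymerised at 0 °C. It was added to compound that had been diluted 1:10 from DMSO stock into G-PEM in wells prewarmed to 37 °C. Turbidity was read at 355 nm every minute for 28–30 min at 37 °C. Solvent controls held 1% DMSO; colchicine (5 µM) and paclitaxel (2 µM) were run as references.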

[12] = test system: U-87 MG; assay: Effect on cell morphology in human U87 MG cells assessed as disruption of microtubule network at 10 nM by confocal fluorescence microscopy; type: functional, cell-based; settings: U-87MG ATCC; in short: as §3
[13] = test system: HL-60; assay: Induction of apoptosis in human HL60 cells assessed as caspase 3 activation at 100 nM after 24 hrs; type: functional, cell-based; in short: as §2
[14] = test system: U373 MG; assay: Antiproliferative activity against human U373 MG cells at 10 nM; type: functional, cell-based; settings: U-373MG ATCC; in short: as §1
[15] = Inhibition of tubulin polymerization at 5 uM by microplate assay
[16] = test system: HL-60; assay: Induction of apoptosis in human HL60 cells assessed as increase in caspase 3 activation at 2.0 uM after 24 hrs; type: functional
[17] = test system: HL-60; assay: Induction of apoptosis in human HL60 cells assessed as increase in caspase 3 activation at 1 uM after 24 hrs; type: functional, cell-based
[18] = test system: HL-60; assay: Induction of apoptosis in human HL60 cells assessed as increase in caspase 9 activation at 1 uM after 24 hrs; type: functional, cell-based

SMILES | IC50 [2] | IC50 [3] | further results
C=C(C)[C@H]1Cc2c(ccc3c2O[C@@H]2COc4cc(OC)c(OC)cc4[C@@H]2C3=O)O1 |  |  | Activity [1]: Active
CCCCc1ccc2[nH]c(-c3ccc(OC)cc3)c(/C=N/NC(=O)c3ccc([N+](=O)[O-])cc3)c2c1 | 312 nM | 115 nM | 
CCCCc1ccc2[nH]c(-c3ccc(OC)cc3)c(/C=N/NC(=O)c3cccc(O)c3)c2c1 |  | 30 nM | 
CCCCc1ccc2[nH]c(-c3ccc(OC)cc3)c(/C=N/NC(=O)c3cccc(OC)c3)c2c1 |  | 55 nM | 
CCCCc1ccc2[nH]c(-c3ccc(OC)cc3)c(/C=N/NC(=O)c3ccc(F)cc3)c2c1 | 84 nM | 19 nM | IC50 [4]: 91 nM; IC90 [4]: 164 nM; Activity [5]: Active; Activity [6]: Active; Activity [7]: Active; Activity [8]: inactive
CCCCc1ccc2[nH]c(-c3ccc(C(F)(F)F)cc3)c(/C=N/NC(=O)c3ccccc3)c2c1 | 460 nM | 300 nM | 
CCCCc1ccc2[nH]c(-c3ccc(OC)cc3)c(/C=N/NC(=O)c3ccccc3)c2c1 | 130 nM | 32 nM | Activity [9]: Active; Activity [10]: Active
COc1cc2c(c(OC)c1OC)-c1ccc(OC)c(=O)cc1[C@@H](NC(C)=O)CC2 |  |  | Activity [11]: Active
CCCCc1ccc2[nH]c(-c3ccc(OC)cc3)c(/C=N/NC(=O)c3ccncc3)c2c1 | 69 nM | 29 nM | 
CCCCc1ccc2[nH]c(-c3ccc(C(F)(F)F)cc3)c(/C=N/NC(=O)c3ccc(Cl)cc3)c2c1 | 1060 nM | 329 nM | 
CC[C@]1(O)C[C@H]2CN(CCc3c([nH]c4ccccc34)[C@@](C(=O)OC)(c3cc4c(cc3OC)N(C=O)[C@H]3[C@@](O)(C(=O)OC)[C@H](OC(C)=O)[C@]5(CC)C=CCN6CC[C@]43[C@@H]65)C2)C1 [VINCRISTINE] | 2 nM | 6 nM | Activity [12]: Active
CCCCc1ccc2[nH]c(-c3ccc(OC)cc3)c(/C=N/NC(=O)c3ccc(OC)cc3)c2c1 | 226 nM | 61 nM | 
CCCCc1ccc2[nH]c(-c3ccc(OC)cc3)c(/C=N/NC(=O)c3cccnc3)c2c1 | 75 nM | 35 nM | IC50 [4]: 50 nM; IC90 [4]: 115 nM; Activity [6]: Active; Activity [13]: Active; Activity [14]: Active
CC(=O)O[C@H]1C(=O)[C@@]2(C)[C@H]([C@H](OC(=O)c3ccccc3)[C@]3(O)C[C@H](OC(=O)[C@H](O)[C@@H](NC(=O)c4ccccc4)c4ccccc4)C(C)=C1C3(C)C)[C@]1(OC(C)=O)CO[C@@H]1C[C@@H]2O |  |  | Activity [15]: Active
CCCCc1ccc2[nH]c(-c3ccc(OC)cc3)c(/C=N/NC(=O)c3ccc(Cl)cc3)c2c1 | 220 nM | 90 nM | 
CCCCc1ccc2[nH]c(-c3ccc(C(F)(F)F)cc3)c(/C=N/NC(=O)c3cccnc3)c2c1 | 260 nM | 97 nM | 
COc1cc([C@@H]2c3cc4c(cc3[C@@H](O[C@@H]3O[C@@H]5CO[C@@H](C)O[C@H]5[C@H](O)[C@H]3O)[C@H]3COC(=O)[C@H]23)OCO4)cc(OC)c1O [ETOPOSIDE] |  |  | IC50 [4]: 315 nM; Activity [16]: 3.37
COc1ccc(-c2[nH]c3ccc(C)cc3c2/C=N/NC(=O)c2ccncc2)cc1 | 200 nM | 290 nM | 
CCCCc1ccc2[nH]c(-c3ccc(C(F)(F)F)cc3)c(/C=N/NC(=O)c3ccc(OC)cc3)c2c1 | 618 nM | 284 nM | 
CCCCc1ccc2[nH]c(-c3ccc(OC)cc3)c(/C=N/O)c2c1 | 212 nM | 40 nM | 
CCCCc1ccc2[nH]c(-c3ccc(CC)cc3)c(/C=N/NC(=O)c3ccncc3)c2c1 | 150 nM | 80 nM | 
CCCCc1ccc2[nH]c(-c3ccc(C(F)(F)F)cc3)c(/C=N/NC(=O)c3ccncc3)c2c1 | 100 nM | 94 nM | Activity [17]: Active; Activity [18]: Active
CCCCc1ccc2[nH]c(-c3ccc(CC)cc3)c(/C=N/NC(=O)c3cccnc3)c2c1 | 100 nM | 53 nM | 
CCCCc1ccc2[nH]c(-c3ccc(C(F)(F)F)cc3)c(/C=N/NC(=O)c3ccc([N+](=O)[O-])cc3)c2c1 | 6340 nM | 2040 nM | 
CCCCc1ccc2[nH]c(-c3ccc(C(F)(F)F)cc3)c(/C=N/NC(=O)c3ccccn3)c2c1 | 310 nM | 260 nM | 
CCCCc1ccc2[nH]c(-c3ccc(OC)cc3)c(/C=N/NC(=O)c3ccccn3)c2c1 | 160 nM | 34 nM | IC50 [4]: 213 nM; IC90 [4]: 333 nM
CCCCc1ccc2[nH]c(-c3ccc(OC)cc3)c(/C=N/NC(=O)c3ccccc3OC)c2c1 | 71 nM | 21 nM | IC50 [4]: 74 nM; IC90 [4]: 142 nM; Activity [7]: Active
